Measurements reported in ChEMBL document CHEMBL4038305, “Benzoxaborole Antimalarial Agents. Part 5. Lead Optimization of Novel Amide Pyrazinyloxy Benzoxaboroles and Identification of a Preclinical Candidate” (J Med Chem, 2017).

Columns and labels:
[1] = system: Plasmodium falciparum; assay: Antimalarial activity against chloroquine-resistant Plasmodium falciparum W2 infected in human erythrocytes after 48 hrs by YOYO-1 dye based flow cytometric analysis; type: functional, cell-based; conditions: W2, 48 h
In short: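 P. falciparum W2 cultures were exposed to the compound for 48 h, with artemisinin and chloroquine as reference controls. IC50 was taken from two independent replicates.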

[2] = system: Plasmodium berghei; assay: Antimalarial activity against Plasmodium berghei infected in Swiss Webster mouse assessed as mouse survival rate at 11 mg/kg administered once daily via oral gavage for 4 consecutive days beginning 1 hr after infection measured on day 7 post infection relative to control; type: functional
In short: (§1)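 P. berghei-infected erythrocytes taken from a previously infected mouse were injected intraperitoneally. Oral dosing, once daily for 4 consecutive days, began 1 h after infection, in polyethylene glycol 300/propylene glycol/water (55/25/20 by weight). Chloroquine at 30 mg/kg was the positive control, with a vehicle-only group. Percent survival was recorded daily from day 4 to day 20.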

[3] = system: Plasmodium berghei; assay: Antimalarial activity against Plasmodium berghei infected in Swiss Webster mouse assessed as mouse survival rate at 33 mg/kg administered once daily via oral gavage for 4 consecutive days beginning 1 hr after infection measured on day 9 post infection relative to control; type: functional; in short: as §1
[4] = system: Plasmodium berghei; assay: Antimalarial activity against Plasmodium berghei infected in Swiss Webster mouse assessed as mouse survival rate at 33 mg/kg administered once daily via oral gavage for 4 consecutive days beginning 1 hr after infection measured on day 8 post infection relative to control; type: functional; in short: as §1
[5] = system: Plasmodium berghei; assay: Antimalarial activity against Plasmodium berghei infected in Swiss Webster mouse assessed as mouse survival rate at 3.7 mg/kg administered once daily via oral gavage for 4 consecutive days beginning 1 hr after infection measured on day 4 post infection relative to control; type: functional; in short: as §1
[6] = system: Plasmodium berghei; assay: Antimalarial activity against Plasmodium berghei infected in Swiss Webster mouse assessed as mouse survival rate at 11 mg/kg administered once daily via oral gavage for 4 consecutive days beginning 1 hr after infection measured on day 5 post infection relative to control; type: functional; in short: as §1
[7] = system: Plasmodium berghei; assay: Antimalarial activity against Plasmodium berghei infected in Swiss Webster mouse assessed as mouse survival rate at 33 mg/kg administered once daily via oral gavage for 4 consecutive days beginning 1 hr after infection measured on day 5 post infection relative to control; type: functional; in short: as §1
[8] = system: Plasmodium berghei; assay: Antimalarial activity against Plasmodium berghei infected in Swiss Webster mouse assessed as mouse survival rate at 33 mg/kg administered once daily via oral gavage for 4 consecutive days beginning 1 hr after infection measured on day 6 post infection relative to control; type: functional; in short: as §1
[9] = system: Plasmodium berghei; assay: Antimalarial activity against Plasmodium berghei infected in Swiss Webster mouse assessed as mouse survival rate at 100 mg/kg administered once daily via oral gavage for 4 consecutive days beginning 1 hr after infection measured on day 8 post infection relative to control; type: functional
In short: (§2)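 Mice given an intraperitoneal injection of P. berghei-infected erythrocytes taken from a previously infected animal. Oral dosing once daily for 4 consecutive days, starting 1 h after infection. Vehicle: polyethylene glycol 300/propylene glycol/water (weight ratio 55/25/20). Percent survival recorded daily from day 4 to day 20. Chloroquine 30 mg/kg and vehicle-only groups served as controls.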

[10] = system: Plasmodium berghei; assay: Antimalarial activity against Plasmodium berghei infected in Swiss Webster mouse assessed as mouse survival rate at 11 mg/kg administered once daily via oral gavage for 4 consecutive days beginning 1 hr after infection measured on day 6 post infection relative to control; type: functional; in short: as §1
[11] = Volume of distribution at steady state in CD1 mouse at 5 mg/kg, iv by HPLC/MS analysis; type: ADME, organism-based; conditions: in vivo, read-out: Vdss
In short: (§3)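 Female CD-1 mice, male SD rats or beagle dogs given 5 mg/kg by iv injection or oral gavage. Formulation was PEG300/propylene glycol/water 55/25/20, pH 6. Blood samples analysed by HPLC–MS/MS; parameters include AUC0-inf extrapolated to infinity and terminal half-life.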

[12] = system: Plasmodium berghei; assay: Antimalarial activity against Plasmodium berghei infected in Swiss Webster mouse assessed as mouse survival rate at 0.4 mg/kg administered once daily via oral gavage for 4 consecutive days beginning 1 hr after infection measured on day 6 post infection relative to control; type: functional; in short: as §2
[13] = system: Plasmodium berghei; assay: Antimalarial activity against Plasmodium berghei infected in Swiss Webster mouse assessed as mouse survival rate at 100 mg/kg administered once daily via oral gavage for 4 consecutive days beginning 1 hr after infection measured on day 5 post infection relative to control; type: functional; in short: as §2
[14] = system: Plasmodium berghei; assay: Antimalarial activity against Plasmodium berghei infected in Swiss Webster mouse assessed as mouse survival rate at 33 mg/kg administered once daily via oral gavage for 4 consecutive days beginning 1 hr after infection measured on day 7 post infection relative to control; type: functional; in short: as §1
[15] = system: Plasmodium berghei; assay: Antimalarial activity against Plasmodium berghei infected in Swiss Webster mouse assessed as mouse survival rate at 0.4 mg/kg administered once daily via oral gavage for 4 consecutive days beginning 1 hr after infection measured on day 4 post infection relative to control; type: functional; in short: as §2
[16] = system: Plasmodium berghei; assay: Antimalarial activity against Plasmodium berghei infected in Swiss Webster mouse assessed as mouse survival rate at 100 mg/kg administered once daily via oral gavage for 4 consecutive days beginning 1 hr after infection measured on day 7 post infection relative to control; type: functional; in short: as §2
[17] = system: Plasmodium berghei; assay: Antimalarial activity against Plasmodium berghei infected in Swiss Webster mouse assessed as mouse survival rate at 100 mg/kg administered once daily via oral gavage for 4 consecutive days beginning 1 hr after infection measured on day 6 post infection relative to control; type: functional; in short: as §2
[18] = Terminal half life in CD1 mouse at 5 mg/kg, iv by HPLC/MS analysis; type: ADME, organism-based; conditions: in vivo, read-out: beta t1/2 (converted); in short: as §3
[19] = system: Plasmodium berghei; assay: Antimalarial activity against Plasmodium berghei infected in Swiss Webster mouse assessed as mouse survival rate at 3.7 mg/kg administered once daily via oral gavage for 4 consecutive days beginning 1 hr after infection measured on day 7 post infection relative to control; type: functional; in short: as §1
[20] = Clearance in CD1 mouse at 5 mg/kg, iv by HPLC/MS analysis; type: ADME, organism-based; conditions: in vivo
In short: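 Female CD-1 mice, male SD rats and beagle dogs received 5 mg/kg either iv or by oral gavage. Vehicle was PEG 300/propylene glycol/water (55/25/20, pH 6). Blood was sampled and drug measured by HPLC-MS/MS.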

[21] = system: Plasmodium berghei; assay: Antimalarial activity against Plasmodium berghei infected in Swiss Webster mouse assessed as mouse survival rate at 0.4 mg/kg administered once daily via oral gavage for 4 consecutive days beginning 1 hr after infection measured on day 7 post infection relative to control; type: functional; in short: as §2
[22] = system: Plasmodium berghei; assay: Antimalarial activity against Plasmodium berghei infected in Swiss Webster mouse assessed as mouse survival rate at 200 mg/kg administered once daily via oral gavage for 4 consecutive days beginning 1 hr after infection measured on day 6 post infection relative to control; type: functional; in short: as §1
[23] = Metabolic stability in rat hepatocytes at 22 uM after 44 hrs; type: ADME, cell-based, Hepatocyte
[24] = system: Plasmodium berghei; assay: Antimalarial activity against Plasmodium berghei infected in Swiss Webster mouse assessed as mouse survival rate at 0.1 mg/kg administered once daily via oral gavage for 4 consecutive days beginning 1 hr after infection measured on day 6 post infection relative to control; type: functional; in short: as §2
[25] = system: Plasmodium berghei; assay: Antimalarial activity against Plasmodium berghei infected in Swiss Webster mouse assessed as mouse survival rate at 100 mg/kg administered once daily via oral gavage for 4 consecutive days beginning 1 hr after infection measured on day 14 post infection relative to control; type: functional; in short: as §2
[26] = system: Plasmodium berghei; assay: Antimalarial activity against Plasmodium berghei infected in Swiss Webster mouse assessed as mouse survival rate at 11 mg/kg administered once daily via oral gavage for 4 consecutive days beginning 1 hr after infection measured on day 8 post infection relative to control; type: functional; in short: as §1

| Compound | IC50 [1] [nM] | survival at 11 mg/kg [2] [%] | survival at 33 mg/kg [3] [%] | survival at 33 mg/kg [4] [%] | survival at 3.7 mg/kg [5] [%] | survival at 11 mg/kg [6] [%] | survival at 33 mg/kg [7] [%] | survival at 33 mg/kg [8] [%] | survival at 100 mg/kg [9] [%] | survival at 11 mg/kg [10] [%] | survival at 0.4 mg/kg [12] [%] | survival at 100 mg/kg [13] [%] | survival at 33 mg/kg [14] [%] | survival at 0.4 mg/kg [15] [%] | survival at 100 mg/kg [16] [%] | survival at 100 mg/kg [17] [%] | survival at 3.7 mg/kg [19] [%] | survival at 0.4 mg/kg [21] [%] | survival at 200 mg/kg [22] [%] | survival at 100 mg/kg [25] [%] | also measured |
| --- | --- | --- | --- | --- | --- | --- | --- | --- | --- | --- | --- | --- | --- | --- | --- | --- | --- | --- | --- | --- | --- |
| Cc1c(Oc2cnc(C(=O)N[C@@H](CO)CC(F)(F)F)cn2)ccc2c1B(O)OC2 | 82.2 | 0 | 100 | 100 | 100 | 100 | 100 | 100 | 100 | 100 | 100 | 100 | 100 | 100 | 100 | 100 | 0 | 0 |  |  | Vd [11]: 0.741 L/kg; half-life [18]: 3 h; clearance [20]: 3.97 mL/min/kg |
| Cc1c(Oc2cnc(C(=O)NCCO)cn2)ccc2c1B(O)OC2 | 372 | 0 |  |  | 100 | 100 | 100 | 100 | 40 | 100 |  | 100 | 0 |  | 80 | 100 | 0 |  | 100 |  | Vd [11]: 0.636 L/kg; half-life [18]: 3 h; clearance [20]: 2.65 mL/min/kg |
| Cc1c(Oc2cnc(C(=O)N3CC(O)(C4CC4)C3)cn2)ccc2c1B(O)OC2 | 51.7 | 0 | 100 | 100 | 100 | 100 | 100 | 100 | 100 | 100 | 100 | 100 | 100 | 100 | 100 | 100 | 0 | 0 |  | 0 | Stability [23]: Stable; survival at 0.1 mg/kg [24]: 100% |
| Cc1c(Oc2cnc(C(=O)N3CC(O)(C(C)C)C3)cn2)ccc2c1B(O)OC2 | 40.7 | 60 | 100 | 100 | 100 | 100 | 100 | 100 | 100 | 100 | 100 | 100 | 100 | 100 | 100 | 100 | 0 | 0 | 100 | 100 | Stability [23]: Stable; survival at 0.1 mg/kg [24]: 100%; survival at 11 mg/kg [26]: 60% |
| CCC[C@H](CO)NC(=O)c1cnc(Oc2ccc3c(c2C)B(O)OC3)cn1 | 161 | 0 | 0 | 100 | 100 | 100 | 100 | 100 | 100 | 100 |  | 100 | 100 |  | 100 | 100 | 0 |  | 100 | 0 | Vd [11]: 0.874 L/kg; half-life [18]: 4.2 h; clearance [20]: 4.05 mL/min/kg |
| Cc1c(Oc2cnc(C(=O)N3CC(O)(C(F)(F)F)C3)cn2)ccc2c1B(O)OC2 | 6.6 | 100 | 100 | 100 | 100 | 100 | 100 | 100 | 100 | 100 | 100 | 100 | 100 | 100 | 100 | 100 | 0 | 0 |  | 100 | Stability [23]: Stable; survival at 0.1 mg/kg [24]: 100%; survival at 11 mg/kg [26]: 0% |
| CCCC1(O)CN(C(=O)c2cnc(Oc3ccc4c(c3C)B(O)OC4)cn2)C1 | 15.9 | 80 | 100 | 100 | 100 | 100 | 100 | 100 | 100 | 100 | 100 | 100 | 100 | 100 | 100 | 100 | 0 | 0 | 100 | 80 | Stability [23]: Stable; survival at 0.1 mg/kg [24]: 100%; survival at 11 mg/kg [26]: 80% |
| CCC1(O)CN(C(=O)c2cnc(Oc3ccc4c(c3C)B(O)OC4)cn2)C1 | 28.9 | 40 | 80 | 100 | 100 | 100 | 100 | 100 | 100 | 100 | 100 | 100 | 100 | 100 | 100 | 100 | 0 | 0 | 100 | 0 | Stability [23]: Stable; survival at 0.1 mg/kg [24]: 100%; survival at 11 mg/kg [26]: 0% |
